The test system of data set [1] is Plasma. Briefly: Drug metabolism in human plasma assessed as [Cys-Arg-Phe-Phe-Cys]-COOH metabolite formation after 15 to 30 mins by ESI-RP-HPLC analysis. The class given is ADME, cell-free. The procedure, abridged:
(§1)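 Peptide in sterile water mixed with 90% human serum and incubated at 37 °C. Aliquots taken at 0, 15, 30, 60 and 120 min, precipitated with ACN/0.1% TFA and centrifuged (12 000 rpm, 15 min, 4 °C). Supernatant analysed by RP-HPLC with a 10–90% ACN (0.1% TFA) gradient over 20 min. Relative peptide level taken from A230 peak integration.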

For data set [2], the target named is T1, C-X-C chemokine receptor type 4 (Homo sapiens, UniProt P61073). Briefly: Binding affinity to CXCR4 in human CCRF-CEM cell membranes assessed as signal to noise ratio in presence of 0.1 mM plerixafor by STD-NMR method. In a few lines:
(§2)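 Pellet of 20 x 10^6 intact cells (CCRF-CEM, CXCR4-null CHO or CXCR4-stably transfected CHO) resuspended in 450 µL PBS pH 7.4 plus 50 µL 2H2O. Peptide added for STD, WaterLOGSY or trNOESY 1H NMR. Spectra of peptide alone and of cells alone acquired as reference. Competition run by adding plerixafor to the indicated concentration (0.010–0.100 mM in STD). STD/WaterLOGSY read as signal-to-noise ratio.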

Data set [3] addresses T1, C-X-C chemokine receptor type 4. Briefly: Binding affinity to CXCR4 in human CCRF-CEM cell membranes assessed as signal to noise ratio in presence of 0.02 mM plerixafor by STD-NMR method. The procedure, abridged: as §2
The target is the same in data set [4]. The experiment in a line: Binding affinity to CXCR4 in human CCRF-CEM cell membranes by WaterLOGSY-NMR method. The procedure, abridged: as §2
Data set [5] in a line: Half life in human plasma by HPLC analysis. It is filed as ADME, cell-free. In a few lines:
as §1

The target in data set [6] is T1, C-X-C chemokine receptor type 4. The experiment in a line: Binding affinity to CXCR4 in human CCRF-CEM cell membranes in presence of plerixafor by WaterLOGSY-NMR method. The procedure, abridged: as §2
The target is the same in data set [7]. The experiment in a line: Binding affinity to CXCR4 in human CCRF-CEM cell membranes assessed as signal to noise ratio by STD-NMR method. The procedure, abridged: as §2
Data set [8] is described as follows: Stability in human CCRF-CEM cells up to 2 hrs by NMR spectral analysis. It is filed as ADME, cell-based.
In data set [9] the target is T1, C-X-C chemokine receptor type 4. The experiment in a line: Binding affinity to CXCR4 in human CCRF-CEM cell membranes assessed as signal to noise ratio in presence of 0.05 mM plerixafor by STD-NMR method. In a few lines: as §2
For data set [10] the target is unchanged. Briefly: Binding affinity to CXCR4 in human CCRF-CEM cell membranes assessed as signal to noise ratio in presence of 0.01 mM plerixafor by STD-NMR method. The procedure, abridged: as §2
The species named for the next data set is Cricetulus griseus. The experiment in a line: Binding affinity to CHO cell membranes assessed as signal to noise ratio by STD-NMR method. The procedure, abridged:
as §2

Data set [11] addresses T1, C-X-C chemokine receptor type 4. Briefly: Antagonist activity at CXCR4 in human CCRF-CEM cells assessed as inhibition of PE-conjugated 12G5 antibody binding. It is filed as cell-based. In a few lines: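 CCRF-CEM cells (5 × 10^5) preincubated 30 min at 37 °C, 5% CO2 with peptide at 0.01, 0.1, 1 and 10 µM in PBS plus 0.2% BSA and 0.1% NaN3. Then labeled 30 min with PE anti-CXCR4 antibody clone 12G5. IC50 taken as concentration reducing 12G5 binding by 50%, reported as mean ± SD.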

Data set [12] shares this target. The experiment in a line: Binding affinity to CXCR4 (unknown origin) expressed in CHO cell membranes assessed as signal to noise ratio by STD-NMR method. The procedure, abridged:
as §2

Data set [13] has as its system Plasma. The experiment in a line: Drug level in human plasma treated with (4R,7S,10S,13S,16R)-16-((S)-2-((S)-2-amino-5-guanidinopentanamido)propanam(4R,7S,10S,13S,16R)-16-((S)-2-((S)-2-amino-5-guanidinopentanamido)propanamido)-7,10-dibenzyl-13-(3-guanidinopropyl)-6,9,12,15-tetraoxo-1,2-dithia-5,8,11,14-tetraazacycloheptadecane-4-carboxylic acid after 15 to 30 mins by ESI-RP-HPLC analysis. The class given is ADME, cell-free. In a few lines:
as §1

Data set [14] is described as follows: Stability in human CCRF-CEM cells up to 6 hrs by NMR spectral analysis. It is filed as ADME, cell-based.
Data set [15] relates to Plasma. Briefly: Stability in human plasma up to 120 mins by ESI-RP-HPLC analysis. It is filed as ADME, cell-free. To be noted: 2 h. The procedure, abridged: as §1

The source made the active and inactive calls. The calls are words filed in the database; no cut-off is given here. Residues, ends and D or L forms follow the SMILES beside them.

T1 sequence (P61073 whole entry): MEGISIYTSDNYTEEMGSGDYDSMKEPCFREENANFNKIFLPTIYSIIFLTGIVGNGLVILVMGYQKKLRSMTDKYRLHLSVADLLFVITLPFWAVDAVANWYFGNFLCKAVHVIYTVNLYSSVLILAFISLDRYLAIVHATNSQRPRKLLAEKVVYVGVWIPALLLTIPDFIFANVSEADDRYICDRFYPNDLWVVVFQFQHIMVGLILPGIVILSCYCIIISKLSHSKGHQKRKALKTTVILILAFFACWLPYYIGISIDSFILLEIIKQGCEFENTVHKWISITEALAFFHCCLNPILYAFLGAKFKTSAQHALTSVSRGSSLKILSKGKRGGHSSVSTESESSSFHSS

`C[C@H](NC(=O)[C@@H](N)CCCNC(=N)N)C(=O)N[C@H]1CSSC[C@@H](C(=O)O)NC(=O)[C@H](Cc2ccccc2)NC(=O)[C@H](Cc2ccccc2)NC(=O)[C@H](CCCNC(=N)N)NC1=O`: in the data set with Plasma [1], the Drug metabolism result is reported as “Metabolite_Detected”. The Ratio was 5.9 in data set [2]; 6.3 in data set [3]; 13.3 in data set [7]; 6.1 in data set [9]; 7.2 in data set [10]. In addition, in [4], the outcome was Active. Also, the half-life in [5] came out at 22 min. Moreover, the outcome in data set [6] was inactive. Moreover, the Stability result in data set [8] was “Unstable”.
Consider `C[C@H](NC(=O)[C@H](N)CCCNC(=N)N)C(=O)N[C@H]1CSSC[C@@H](C(=O)O)NC(=O)[C@H](Cc2ccccc2)NC(=O)[C@H](Cc2ccccc2)NC(=O)[C@H](CCCNC(=N)N)NC1=O`, for which the Ratio was 8.2 in the data set filed under Cricetulus griseus and 9.6 in data set [12]. Further, the IC50 in data set [11] is above 10 µM.
For `N=C(N)NCCC[C@@H]1NC(=O)[C@@H](N)CSSC[C@@H](C(=O)O)NC(=O)[C@H](Cc2ccccc2)NC(=O)[C@H](Cc2ccccc2)NC1=O` (HELM PEPTIDE1{C.R.F.F.C}$PEPTIDE1,PEPTIDE1,1:R3-5:R3$$$V2.0), the Drug metabolism result in the data set on Plasma [13] is reported as “Metabolite_Detected”.
In the case of `C[C@@H]1NC(=O)[C@H](Cc2ccccc2)NC(=O)[C@@H](NC(=O)[C@H](CCCNC(=N)N)NC(=O)[C@@H](N)Cc2ccccc2)CSSC[C@@H](C(=O)O)NC(=O)[C@H](CCCNC(=N)N)NC1=O` (HELM PEPTIDE1{F.R.C.F.A.R.C}$PEPTIDE1,PEPTIDE1,3:R3-7:R3$$$V2.0), the Ratio is 11.7 in the data set filed under Cricetulus griseus and 10.2 in [12]. Also, the IC50 in data set [11] is above 10 µM.
Turning to `C[C@H](NC(=O)C1CCN(C(=N)N)CC1)C(=O)N[C@H]1CSSC[C@@H](C(=O)O)NC(=O)[C@H](Cc2ccccc2)NC(=O)[C@H](Cc2ccccc2)NC(=O)[C@H](CCCNC(=N)N)NC1=O` (HELM PEPTIDE1{[N=C(N)N1CCC(C(=O)[*:2])CC1].A.C.R.F.F.C}$PEPTIDE1,PEPTIDE1,3:R3-7:R3$$$V2.0), the IC50 in data set [11] is above 10 µM.
For `C[C@H](NC(=O)CCCNC(=N)N)C(=O)N[C@H]1CSSC[C@@H](C(=O)O)NC(=O)[C@H](Cc2ccccc2)NC(=O)[C@H](Cc2ccccc2)NC(=O)[C@H](CCCNC(=N)N)NC1=O` (HELM PEPTIDE1{[N=C(N)NCCCC(=O)[*:2]].A.C.R.F.F.C}$PEPTIDE1,PEPTIDE1,3:R3-7:R3$$$V2.0), in [11], the IC50 is above 10 µM.
For the compound `C[C@H](NC(=O)c1ccc(NC(=N)N)cc1)C(=O)N[C@H]1CSSC[C@@H](C(=O)O)NC(=O)[C@H](Cc2ccccc2)NC(=O)[C@H](Cc2ccccc2)NC(=O)[C@H](CCCNC(=N)N)NC1=O` (HELM PEPTIDE1{[N=C(N)Nc1ccc(C(=O)[*:2])cc1].A.C.R.F.F.C}$PEPTIDE1,PEPTIDE1,3:R3-7:R3$$$V2.0), in data set [11], the half-inhibitory concentration (IC50) is above 10 µM.
For the compound `C[C@H](NC(=O)c1cccc(NC(=N)N)c1)C(=O)N[C@H]1CSSC[C@@H](C(=O)O)NC(=O)[C@H](Cc2ccccc2)NC(=O)[C@H](Cc2ccccc2)NC(=O)[C@H](CCCNC(=N)N)NC1=O` (HELM PEPTIDE1{[N=C(N)Nc1cccc(C(=O)[*:2])c1].A.C.R.F.F.C}$PEPTIDE1,PEPTIDE1,3:R3-7:R3$$$V2.0), the Stability result (in data set [14]; with Plasma [15]) was “Stable” throughout. Besides, the results for the Ratio (in the data set filed under Cricetulus griseus; in data set [7]; in data set [12]) were 12.5, 10 and 35.9, respectively. For the same compound, in data set [11], the IC50 was found to be 3.2 µM. The compound further yielded a half-life in data set [5] above 120 min.
As for `CC(=O)N[C@@H](CCCNC(=N)N)C(=O)N[C@@H](C)C(=O)N[C@H]1CSSC[C@@H](C(=O)O)NC(=O)[C@H](Cc2ccccc2)NC(=O)[C@H](Cc2ccccc2)NC(=O)[C@H](CCCNC(=N)N)NC1=O` (HELM PEPTIDE1{[ac].R.A.C.R.F.F.C}$PEPTIDE1,PEPTIDE1,4:R3-8:R3$$$V2.0), the result in data set [4] was Active.

In general, half-life refers to the time in which the quantity being followed falls by half. Low readings indicate fast loss, high ones slow loss. What is called IC50 is the concentration at which inhibition is half-maximal.

(Values after ChEMBL document CHEMBL4020843, “Ligand-Based NMR Study of C-X-C Chemokine Receptor Type 4 (CXCR4)-Ligand Interactions on Living Cancer Cells” (J Med Chem, 2018).)
